Experimental data published in ChEMBL document CHEMBL3865821, “Amino substituted benzimidazo[1,2-a]quinolines: Antiproliferative potency, 3D QSAR study and DNA binding properties” (Eur J Med Chem, 2016).
Calls of active or inactive are those of the source. No cut-off for these calls is given here.

Columns and labels:
[1] = Antiproliferative activity against human HCT116 cells after 72 hrs by MTT assay; format: functional, cell-based; conditions: HCT-116, 72 h
How it was run: (§1)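 Tumour cells were grown as monolayers in DMEM with 10 % FBS, 2 mM L-glutamine, penicillin and streptomycin at 37 °C under 5 % CO₂. Tenfold dilutions from 10^-8 to 10^-4 M were applied for 72 h, followed by MTT read at 570 nm. IC50 came from linear regression of percentage growth; at least two experiments, quadruplicate points.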

[2] = Antiproliferative activity against human MCF7 cells after 72 hrs by MTT assay; format: functional, cell-based; conditions: MCF7, 72 h; how it was run: as §1
[3] = Antiproliferative activity against human H460 cells after 72 hrs by MTT assay; format: functional, cell-based; conditions: NCI-H460, 72 h
How it was run: as §1, with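 “CO₂. They were seeded at 3×10^4 cells/mL (HCT 116, H460) or 5×10^4 cells/mL (MCF-7).” for “CO₂.”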

[4] = Binding affinity to duplex calf thymus DNA assessed as change in melting temperature at drug/DNA ratio of 0.5 by spectrophotometric analysis
How it was run: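 Calf-thymus DNA at 20 μM was heated with or without compound at 10 or 20 μM (drug/base-pair ratio 0.5 or 1) in BPE buffer (6 mM Na₂HPO₄, 2 mM NaH₂PO₄, 1 mM EDTA, pH 7.1). A260 was read every minute from 20 to 100 °C, rising 1 °C per min, and ΔTm was derived.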

[5] = Binding affinity to duplex calf thymus DNA assessed as change in melting temperature at drug/DNA ratio of 0.1 by spectrophotometric analysis
[6] = Binding affinity to duplex calf thymus DNA assessed as change in melting temperature at drug/DNA ratio of 0.05 by spectrophotometric analysis
[7] = Binding affinity to duplex calf thymus DNA assessed as hypsochromic shift at 20 uM by UV/visible spectroscopic analysis
How it was run: (§2)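 Compound at 20 μM in BPE buffer (pH 7.1) was titrated with calf-thymus DNA at 1–140 μM in a 10 mm quartz cuvette. Spectra were recorded from 240 to 480 nm against a reference cuvette holding DNA at the same concentration.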

[8] = Binding affinity to duplex calf thymus DNA assessed as bathochromic shift at 20 uM by UV/visible spectroscopic analysis; how it was run: as §2
[9] = Binding affinity to 0.5 to 480 uM of duplex […] (unknown origin) at 0.5 to 540 uM by fluorescence spectroscopic analysis
How it was run: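 Fluorescent compounds at 10 μM in BPE buffer (pH 7.1) were measured with and without rising calf-thymus DNA. Emission was scanned from 400 to 700 nm. K_sv was taken as the slope of the Stern–Volmer plot F₀/F = 1 + K_sv[ct-DNA].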

[10] = Binding affinity to duplex calf thymus DNA assessed as induction of negative circular dichroic signal at 1 to 60 uM by circular dichroism analysis
How it was run: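 Calf-thymus DNA at 50 μM was incubated in BPE buffer with or without compound at 1, 5, 10, 20, 30, 40, 50 and 60 μM. CD spectra were recorded from 480 to 230 nm in a 10 mm cell at 20 °C. The compound alone at 60 μM was checked for intrinsic CD.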

[11] = test system: Escherichia coli; test: Binding affinity to negatively supercoiled pUC19 DNA assessed as DNA intercalation by measuring generation of positively supercoiled DNA up to 50 uM preincubated for 15 mins followed by human DNA topoisomerase 1 addition measured after 30 mins by agarose gel electrophoresis
How it was run: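 Supercoiled pUC19 plasmid was treated with human topoisomerase I, alone or with compound, and topoisomers were resolved by agarose gel electrophoresis. Poisoning, seen as nicked plasmid, was assessed on ethidium bromide-containing agarose gels at up to 100 μM compound.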

[12] = Binding affinity to radiolabeled 265bp DNA (unknown origin) at 0.5 to 50 uM by DNase 1 footprinting analysis
[13] = Antiproliferative activity against human shGFP-fused HMLE cells after 72 hrs by MTT assay; format: cell-based
How it was run: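 HMLE-shGFP cells were kept in a 1:1 mix of DMEM + 10 % FBS with insulin, hydrocortisone and HuMEC medium at 37 °C, 5 % CO₂. Agents were given as tenfold dilutions from 10^-8 to 10^-4 M for 72 h, then MTT absorbance was read at 570 nm. IC50 was interpolated by linear regression of percentage growth; at least two experiments, each point in quadruplicate.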

[14] = Binding affinity to duplex calf thymus DNA assessed as change in melting temperature at drug/DNA ratio of 0.25 by spectrophotometric analysis

SMILES | IC50 ([1]; read-out: IC50) | IC50 ([1]; read-out: pIC50 (converted)) | IC50 ([2]; read-out: IC50) | IC50 ([2]; read-out: pIC50 (converted)) | IC50 ([3]; read-out: IC50) | IC50 ([3]; read-out: pIC50 (converted)) | ΔTm [4] | ΔTm [5] | ΔTm [6] | Activity [7] | Activity [8] | Activity [9] | Activity [10] | inhibition [11] | Activity [12] | IC50 [13] | ΔTm [14]
CN1CCN(c2ccc3c(N4CCN(C)CC4)c(C#N)c4nc5ccccc5n4c3c2)CC1 | 2 µM | 2 µM | 3 to 4 µM | 3 µM | 3 to 4 µM | 4 µM | – | – | – | – | – | – | – | – | – | – | –
N#Cc1c(N2CCOCC2)c2ccc(N3CCOCC3)cc2n2c1nc1ccccc12 | 11 µM | 11 µM | 9 µM | 8.99 µM | 18 µM | 18 µM | 0.5 °C | – | – | – | – | – | – | – | – | – | –
CNc1ccc2c(NC)c(C#N)c3nc4ccccc4n3c2c1 | 7 µM | 7 µM | 2 µM | 2 µM | ≥ 100 µM | 100 µM | 1.2 °C | – | – | – | – | – | – | – | – | – | –
C[N+]1(C)CCN(c2ccc3c(N4CC[N+](C)(C)CC4)c(C#N)c4nc5ccccc5n4c3c2)CC1 | > 100 µM | > 100 µM | > 100 µM | 500 µM | > 100 µM | 500 µM | – | 20.7 °C | 2.1 °C | Active | Active | Active | Active | Active | Active | – | –
CCCCCCNc1ccc2cc(C#N)c3nc4ccccc4n3c2c1 | 5 µM | 5 µM | 5 µM | 5 µM | 5 µM | 5 µM | – | – | – | – | – | – | – | – | – | – | –
CC1CN(c2ccc3c(N4CC(C)NC(C)C4)c(C#N)c4nc5ccccc5n4c3c2)CC(C)N1 (stereo unspecified) | 0.4 µM | 0.4 µM | 1 µM | 1 µM | 0.8 µM | 0.8 µM | – | – | – | – | – | – | – | – | – | 0.2 µM | –
CC(C)CCNc1ccc2cc(C#N)c3nc4ccccc4n3c2c1 | 3 µM | 3 µM | 2 µM | 2 µM | 4 µM | 4 µM | – | – | – | – | – | – | – | – | – | 3 µM | –
CCCCCCNc1c(C#N)c2nc3ccccc3n2c2ccccc12 | 4 µM | 4 µM | 3 µM | 3 µM | 2 µM | 2 µM | – | – | – | – | – | – | – | – | – | – | –
CN1CCN(c2c(C#N)c3nc4ccccc4n3c3ccccc23)CC1 | 3 µM | 3 µM | 3 µM | 3 µM | 4 µM | 4 µM | – | – | – | – | – | – | – | – | – | – | –
CCCCCN(CCCCC)c1ccc2c(N(CCCCC)CCCCC)c(C#N)c3nc4ccccc4n3c2c1 | > 100 µM | > 100 µM | > 100 µM | > 100 µM | > 100 µM | 500 µM | – | – | – | – | – | – | – | – | – | – | –
CC(C)CCNc1ccc2c(NCCC(C)C)c(C#N)c3nc4ccccc4n3c2c1 | 6 µM | 6 µM | 2 µM | 2 µM | 5 µM | 5 µM | – | – | – | – | – | – | – | – | – | 6 µM | –
CC1CN(c2ccc3cc(C#N)c4nc5ccccc5n4c3c2)CC(C)N1 (stereo unspecified) | 0.3 µM | 0.3 µM | 0.6 µM | 0.6 µM | 0.5 µM | 0.5 µM | 0 °C | – | – | – | – | – | – | – | – | 0.2 µM | –
CC(C)Nc1c(C#N)c2nc3ccccc3n2c2ccccc12 | 13 µM | 13 µM | 20 µM | 20 µM | 5 µM | 5 µM | – | – | – | – | – | – | – | – | – | – | –
CCCCNc1ccc2c(NCCCC)c(C#N)c3nc4ccccc4n3c2c1 | 7 µM | 7 µM | 5 µM | 5 µM | 4 µM | 4 µM | – | – | – | – | – | – | – | – | – | – | –
CC(C)Nc1ccc2c(NC(C)C)c(C#N)c3nc4ccccc4n3c2c1 | ≥ 10 µM | 10 µM | 7 µM | 7 µM | 21 µM | 21 µM | – | – | – | – | – | – | – | – | – | – | –
CC(C)CCNc1c(C#N)c2nc3ccccc3n2c2ccccc12 | 5 µM | 5 µM | 4 µM | 4 µM | 2 µM | 2 µM | – | – | – | – | – | – | – | – | – | – | –
CN1CCN(c2ccc3cc(C#N)c4nc5ccccc5n4c3c2)CC1 | 0.6 µM | 0.6 µM | 2 µM | 2 µM | 1 µM | 1 µM | – | – | – | – | – | – | – | – | – | 0.5 µM | –
COc1cc([C@@H]2c3cc4c(cc3[C@@H](O[C@@H]3O[C@@H]5CO[C@@H](C)O[C@H]5[C@H](O)[C@H]3O)[C@H]3COC(=O)[C@H]23)OCO4)cc(OC)c1O [ETOPOSIDE] | 5 µM | – | 1 µM | – | 0.1 µM | – | – | – | – | – | – | – | – | – | – | 0.4 µM | –
CCCN(CCC)c1ccc2c(N(CCC)CCC)c(C#N)c3nc4ccccc4n3c2c1 | 14 µM | 14 µM | 21 µM | 21 µM | 29 µM | 29 µM | 0 °C | – | – | – | – | – | – | – | – | – | –
CC(C)CNc1ccc2c(NCC(C)C)c(C#N)c3nc4ccccc4n3c2c1 | 2 µM | 2 µM | 2 µM | 2 µM | 3 µM | 3 µM | – | – | – | – | – | – | – | – | – | – | –
N#Cc1c(N2CCNCC2)c2ccc(N3CCNCC3)cc2n2c1nc1ccccc12 | 1.5 µM | 1.5 µM | 1 µM | 1 µM | 4 µM | 4 µM | 20.1 °C | 5.1 °C | – | Active | Active | Active | Active | Active | Active | 2 µM | 15.9 °C
COc1cccc2c1C(=O)c1c(O)c3c(c(O)c1C2=O)C[C@@](O)(C(=O)CO)C[C@@H]3O[C@H]1C[C@H](N)[C@H](O)[C@H](C)O1 [DOXORUBICIN] | – | – | – | – | 0.03 µM | – | – | – | – | – | – | – | – | – | – | 0.01 µM | –
CC1CN(c2c(C#N)c3nc4ccccc4n3c3ccccc23)CC(C)N1 (stereo unspecified) | 3 µM | 3 µM | 6 µM | 6 µM | 4 µM | 4 µM | – | – | – | – | – | – | – | – | – | 3 µM | –
CC(C)Nc1ccc2cc(C#N)c3nc4ccccc4n3c2c1 | 0.8 µM | 0.8 µM | 0.7 µM | 0.7 µM | 2 µM | 2 µM | – | – | – | – | – | – | – | – | – | 1 µM | –
N#Cc1c(N2CCCCC2)c2ccc(N3CCCCC3)cc2n2c1nc1ccccc12 | 11 µM | 11 µM | 10 µM | 10 µM | 15 µM | 15 µM | 0.7 °C | – | – | – | – | – | – | – | – | – | –
CCCCCCNc1ccc2c(NCCCCCC)c(C#N)c3nc4ccccc4n3c2c1 | > 100 µM | > 100 µM | > 100 µM | > 100 µM | > 100 µM | 500 µM | – | – | – | – | – | – | – | – | – | – | –
CCN(CC)c1ccc2c(N(CC)CC)c(C#N)c3nc4ccccc4n3c2c1 | 16 µM | 16 µM | 22 µM | 22 µM | 25 µM | 25 µM | – | – | – | – | – | – | – | – | – | – | –
